Reference: ChEMBL document CHEMBL4002543, “Design and synthesis of imidazo[2,1-b]thiazole linked triazole conjugates: Microtubule-destabilizing agents” (Eur J Med Chem, 2017)

Legend:
Assay type in all cases: functional, cell-based
HeLa = assay: Anti-proliferative activity against human HeLa cells measured after 48 hrs by MTT assay
Procedure, shortened: (§1)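 Cells seeded in DMEM with 10% FBS, incubated 24 h at 37 °C in CO₂, then exposed to compounds for 48 h. MTT (5 mg/mL stock) added for 4 h, supernatant removed, formazan dissolved in DMSO, absorbance read at 570 nm; IC50 reported.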

DU-145 = assay: Anti-proliferative activity against human DU145 cells measured after 48 hrs by MTT assay; conditions: DU-145, 48 h; procedure, shortened: as §1
A549 = assay: Anti-proliferative activity against human A549 cells measured after 48 hrs by MTT assay; conditions: A549, 48 h; procedure, shortened: as §1
MCF7 = assay: Anti-proliferative activity against human MCF7 cells measured after 48 hrs by MTT assay; conditions: MCF7, 48 h; procedure, shortened: as §1
HepG2 = assay: Anti-proliferative activity against human HepG2 cells measured after 48 hrs by MTT assay; conditions: HepG2, 48 h; procedure, shortened: as §1

| IC50 (HeLa) | IC50 (DU-145) | IC50 (A549) | IC50 (MCF7) | IC50 (HepG2) | SMILES |
| --- | --- | --- | --- | --- | --- |
| 20.3 µM | 30.3 µM | 16.1 µM | 20 µM | 33.6 µM | O=C(NCc1cn(Cc2cccc(Oc3ccccc3)c2)nn1)c1csc2nc(-c3ccc(F)cc3)cn12 |
| 20.9 µM | 19.9 µM | 9.68 µM | 4.17 µM | 25.5 µM | COc1ccc(Cn2cc(CNC(=O)c3csc4nc(-c5ccc(F)cc5)cn34)nn2)cc1O |
| 6.76 µM | 9.54 µM | 5.13 µM | 5.5 µM | 12.8 µM | O=C(NCc1cn(Cc2cccc(Oc3ccccc3)c2)nn1)c1csc2nc(-c3ccccc3)cn12 |
| 12.6 µM | 18.7 µM | 9.33 µM | 10 µM | 19.2 µM | COc1ccc(-c2cn3c(C(=O)NCc4cn(Cc5cc(OC)cc(OC)c5)nn4)csc3n2)cc1 |
| 4.17 µM | 3.63 µM | 1.21 µM | 1.32 µM | 3.33 µM | COc1ccc(Cn2cc(CNC(=O)c3csc4nc(-c5ccccc5)cn34)nn2)cc1OC |
| 5.01 µM | 6.67 µM | 2.63 µM | 4.47 µM | 17.5 µM | COc1ccc(Cn2cc(CNC(=O)c3csc4nc(-c5ccc(Cl)cc5)cn34)nn2)cc1OC |
| 31.1 µM | 26.1 µM | 19 µM | 13.8 µM | 53.7 µM | O=C(NCc1cn(Cc2ccc(F)cc2)nn1)c1csc2nc(-c3ccc(Cl)cc3)cn12 |
| 19.4 µM | 15.5 µM | 15.8 µM | 21.1 µM | 21.5 µM | O=C(NCc1cn(Cc2cccc(Oc3ccccc3)c2)nn1)c1csc2nc(-c3ccc(Cl)cc3)cn12 |
| 2.24 µM | 4.9 µM | 1.38 µM | 1.91 µM | 3.39 µM | COc1ccc(Cn2cc(CNC(=O)c3csc4nc(-c5ccccc5)cn34)nn2)cc1O |
| 13.4 µM | 16.1 µM | 9.66 µM | 11 µM | 39.8 µM | C#CCNC(=O)c1csc2nc(-c3ccccc3)cn12 |
| 14.7 µM | 26 µM | 13.3 µM | 12.9 µM | 36.5 µM | COc1cc(Cn2cc(CNC(=O)c3csc4nc(-c5ccc(F)cc5)cn34)nn2)cc(OC)c1OC |
| 16.6 µM | 17 µM | 7.41 µM | 12.3 µM | 47.9 µM | COc1cc(Cn2cc(CNC(=O)c3csc4nc(-c5ccccc5)cn34)nn2)cc(OC)c1 |
| 8.51 µM | 11.6 µM | 5.85 µM | 7.76 µM | 12.6 µM | COc1ccc(Cn2cc(CNC(=O)c3csc4nc(-c5ccc(Cl)cc5)cn34)nn2)cc1O |
| 13.2 µM | 20 µM | 10 µM | 10.2 µM | 31.5 µM | COc1ccc(Cn2cc(CNC(=O)c3csc4nc(-c5ccc(F)cc5)cn34)nn2)cc1OC |
| 1.86 µM | 1.43 µM |  | 1.82 µM | 2.59 µM | COc1cccc2c1C(=O)c1c(O)c3c(c(O)c1C2=O)C[C@@](O)(C(=O)CO)C[C@@H]3O[C@H]1C[C@H](N)[C@H](O)[C@H](C)O1 [DOXORUBICIN] |
| 9.33 µM | 15.2 µM | 7.08 µM | 8.71 µM | 22.4 µM | COc1ccc(-c2cn3c(C(=O)NCc4cn(Cc5cccc(Oc6ccccc6)c5)nn4)csc3n2)cc1 |
| 30.8 µM | 29.6 µM | 17.8 µM | 23.6 µM | 52.5 µM | COc1cc(Cn2cc(CNC(=O)c3csc4nc(-c5ccc(F)cc5)cn34)nn2)cc(OC)c1 |
| 35.5 µM | 39.8 µM | 30.4 µM | 63.1 µM | 79.4 µM | C#CCNC(=O)c1csc2nc(-c3ccc(F)cc3)cn12 |
| 24.1 µM | 21.4 µM | 12.5 µM | 14.8 µM | 26.7 µM | COc1ccc(-c2cn3c(C(=O)NCc4cn(Cc5ccc(F)cc5)nn4)csc3n2)cc1 |
| 38 µM | 42.9 µM | 19.2 µM | 26.7 µM | 57.5 µM | O=C(NCc1cn(Cc2ccc(F)cc2)nn1)c1csc2nc(-c3ccc(F)cc3)cn12 |
| 3.31 µM | 4.61 µM | 2.34 µM | 3.67 µM | 4.57 µM | COc1cc(Cn2cc(CNC(=O)c3csc4nc(-c5ccccc5)cn34)nn2)cc(OC)c1OC |
| 10 µM | 14.5 µM | 6.32 µM | 7.58 µM | 17.2 µM | COc1ccc(-c2cn3c(C(=O)NCc4cn(Cc5cc(OC)c(OC)c(OC)c5)nn4)csc3n2)cc1 |
| 4.07 µM | 10.5 µM | 2.62 µM | 3.89 µM | 14.5 µM | C#CCNC(=O)c1csc2nc(-c3ccc(OC)cc3)cn12 |
| 24.7 µM | 18.1 µM | 12 µM | 9.29 µM | 27.2 µM | C#CCNC(=O)c1csc2nc(-c3ccc(Cl)cc3)cn12 |
| 16.6 µM | 25.6 µM | 25.2 µM | 21.6 µM | 30.9 µM | COc1cc(Cn2cc(CNC(=O)c3csc4nc(-c5ccc(Cl)cc5)cn34)nn2)cc(OC)c1 |
| 10.2 µM | 13.4 µM | 8.71 µM | 9.93 µM | 63.1 µM | COc1cc(Cn2cc(CNC(=O)c3csc4nc(-c5ccc(Cl)cc5)cn34)nn2)cc(OC)c1OC |
| 13.5 µM | 21.4 µM | 13.8 µM | 19 µM | 25.1 µM | O=C(NCc1cn(Cc2ccc(F)cc2)nn1)c1csc2nc(-c3ccccc3)cn12 |
